Source: ChEMBL document CHEMBL1123581, “Differential blockade of muscarinic receptor subtypes by polymethylene tetraamines. Novel class of selective antagonists of cardiac M-2 muscarinic receptors” (J Med Chem, 1987)

Assays:
[1] = target: Muscarinic acetylcholine receptor; assay: Compound was evaluated for blocking activity on Muscarinic acetylcholine receptor in guinea pig atria; format: protein assay, Cavia porcellus
[2] = target: Muscarinic acetylcholine receptor; assay: Compound was evaluated for blocking activity on Muscarinic acetylcholine receptor in rat bladder
How it was run: (§1)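 Male rat terminal ileum segment (20 mm, ~5 cm from ileocecal junction) or 2-mm longitudinal bladder strip, in Krebs-type solution. After 30 min equilibration, cumulative furtrethonium iodide curves (~3-fold steps) at 30-min intervals; antagonist incubated 30 min. Isometric contraction recorded.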

[3] = target: Muscarinic acetylcholine receptor; assay: Compound was evaluated for blocking activity on Muscarinic acetylcholine receptor in rat ileum; format: tissue-based; how it was run: as §1
[4] = Selectivity ratio of pA2 of rat ileum to pA2 of rat bladder; format: tissue-based
How it was run: (§2)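 Computed as the antilog of the difference between pA2 values for the two tissues (atria/ileum, atria/bladder, ileum/bladder). Each pA2 is a Schild value from muscarinic agonist dose ratios at three antagonist concentrations, each n≥5.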

[5] = Selectivity ratio of pA2 of guinea pig atria to pA2 of rat bladder; how it was run: as §2
[6] = Selectivity ratio of pA2 of guinea pig atria to pA2 of rat ileum; format: tissue-based; how it was run: as §2

| pA2 [1] | pA2 [2] | pA2 [3] | Ratio [5] | Compound | Ratio [4] | Ratio [6] |
| --- | --- | --- | --- | --- | --- | --- |
| 7.96 | 6.08 | 5.81 |  | COc1ccccc1CNCCCCCCNCCCCCCCCCNCCCCCCNCc1ccccc1OC.Cl.Cl.Cl.Cl |  |  |
| 7.71 | 5.49 | 5.73 | 166 | COc1ccccc1CNCCCCCCNCCCCCCCCCCNCCCCCCNCc1ccccc1OC.Cl.Cl.Cl.Cl | 1.74 | 95 |
| 6.87 | 5.57 | 5.29 | 20 | COc1ccccc1CNCCCCCCNCCCCCCNCCCCCCNCc1ccccc1OC.Cl.Cl.Cl.Cl | 0.52 | 38 |
| 7.35 | 7.13 | 7.62 | 1.66 | COc1ccccc1CNCCCCCCNCCCCCCCCCCCCNCCCCCCNCc1ccccc1OC.Cl | 3.09 | 0.54 |
